SENP8 block-1: human SENP8 protease inhibitors, primary screen, biochemical, fluorescence, Nedd8 protein substrate, uHTS | recombinant SENP8 | inhibition, % at 20 µM | 0.64% of 360,000 active; in the data active means inhibition mostly above about 40%, no sharp cut-off; inactive means mostly below about 27%
SENP8 block-2: SENP8 protease inhibitors, primary screen, biochemical, luminescence. AID 2540, 2010. inhibition, % at 10 µM. purified SENP8, Z-RLRGG-aminoluciferin cleavage. 1.2% of 330,000 active; in the data active means inhibition above about 50%
SENP1 inh: human SENP1 catalytic domain inhibitors, primary screen, biochemical, FRET, uHTS; Sentrin-specific protease 1 (Homo sapiens), Q9P0U3; recombinant SENP1 catalytic domain, CyPet-SUMO1-YPet FRET cleavage; inhibition, % at 10 µM; 0.21% of 360,000 active;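 active means inhibition at least 30% at 10 µM, raw YFP signal under a set limit, fluorescence ratio 0.5 to 1.5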
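material = recombinant human SENP1 catalytic domain, His6-tagged | quantity = 20 pM enzyme | reagent = 25 nM SUMO1 FRET substrate | compound dosing = 10 µM single point, 0.5% DMSO | timing = 50 min enzyme reaction, room temperature, light-protected | detection = FRET, CFP and YFP emission | control set = no-enzyme low, enzyme-DMSO high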
SENP6 block: SENP6 protease inhibitors, primary screen, biochemical, luminescence, uHTS; Sentrin-specific protease 6 (Homo sapiens), Q9GZR1; Recombinant SENP6 catalytic domain, aminoluciferin luminescence; inhibition, % at 10 µM; 1.8% of 330,000 active; AID 2599, 2010;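 active means inhibition above about 50% at the single tested dose, limit read from the data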
Target sequence (Q9GZR1 628-1112 limits assumed): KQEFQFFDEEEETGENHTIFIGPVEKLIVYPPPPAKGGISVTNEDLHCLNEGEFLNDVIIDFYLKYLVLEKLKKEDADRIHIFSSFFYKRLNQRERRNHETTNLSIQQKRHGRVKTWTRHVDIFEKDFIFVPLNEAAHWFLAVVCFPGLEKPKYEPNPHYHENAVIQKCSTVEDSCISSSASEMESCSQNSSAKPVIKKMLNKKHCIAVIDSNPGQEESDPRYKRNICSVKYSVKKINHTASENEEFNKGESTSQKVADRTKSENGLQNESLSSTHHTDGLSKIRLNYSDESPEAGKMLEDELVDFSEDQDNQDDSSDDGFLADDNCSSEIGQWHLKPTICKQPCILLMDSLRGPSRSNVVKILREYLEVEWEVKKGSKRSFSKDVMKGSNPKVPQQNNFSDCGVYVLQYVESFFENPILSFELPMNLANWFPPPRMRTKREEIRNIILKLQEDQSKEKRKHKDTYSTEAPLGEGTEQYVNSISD
SENP7 block: SENP7 protease inhibitors, primary screen, biochemical, luminescence, uHTS; 1.5% of 330,000 active; inhibition, % at 5 µM; recombinant SENP7, Z-RLRGG-aminoluciferin luminescence, 40 min; Sentrin-specific protease 7 (Homo sapiens), Q9BQF6; AID 434973, 2010;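 active means inhibition above about 50% at the single test dose, limit read from the data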
SENP8 confirm: SENP8 protease inhibitors, retest, confirmation, biochemical, luminescence, single concentration; 40% of 6,200 active; Recombinant SENP8, Z-RLRGG-aminoluciferin luminescence, 60 min; shares compounds with SENP7 block; inhibition, % at 12.5 µM;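 active means mean inhibition across replicates above about 50%, limit read from the data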
SENP6 confirm: SENP6 protease inhibitors, confirmation, biochemical, luminescence, single concentration; shares compounds with SENP7 block; recombinant SENP6, Z-RLRGG-aminoluciferin luminescence; inhibition, % at 12.5 µM; 58% of 6,200 active; AID 488915, 2010
SENP7 conf: SENP7 protease inhibitors, retest, confirmation, biochemical, luminescence, single concentration | recombinant SENP7, Z-RLRGG-aminoluciferin luminescence, 40 min | inhibition, % at 12.5 µM | shares compounds with SENP7 block | 69% of 6,200 active
Casp3 SENP sel: caspase-3 protease inhibitors, confirmation, selectivity assay for SENP inhibitor project, biochemical, single concentration; shares compounds with SENP7 block; purified caspase-3, Z-DEVD-aminoluciferin luminescence, 60 min; inhibition, % at 12.5 µM; 60% of 6,200 active; AID 488918, 2010;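 active means mean inhibition above about 50%, limit read from the data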
SENP luc ctr: interferes with luciferase luminescence in SENP counter-screen. shares compounds with SENP7 block. Pre-incubated SENP8/Z-RLRGG-aminoluciferin, luciferase luminescence interference. inhibition, % at 12.5 µM. 39% of 6,200 active. AID 488919;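 active means mean inhibition above about 50% when retested at one dose, limit read from the data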
A number is an active result; . = inactive; / = no result shown. An excerpt weighted towards active compounds, which were near 2.5% of everything screened.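 How the source made its calls, unless noted: active means mean inhibition above about 50% in the one-dose retest (limit read from the data); inactive means the rest.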

SMILES	SENP8 block-1	SENP8 block-2	SENP1 inh	SENP6 block	SENP7 block	SENP8 confirm	SENP6 confirm	SENP7 conf	Casp3 SENP sel	SENP luc ctr
COCCCNc1nc2c(c(=O)[nH]c(=O)n2C)n1CCCc1ccccc1	.	.	.	.	.	/	/	/	/	/
Cn1c(NNC(=O)c2ccccc2F)cc(=O)n(C)c1=O	.	.	.	.	.	/	/	/	/	/
CCCCNC1=CC(=O)C(=O)c2ccccc21	85	86	.	93	81	61	87	74	91	.
Cc1ccc(Cn2cc(/C=N/Nc3ccc([N+](=O)[O-])cn3)c3ccccc32)cc1	.	.	.	.	.	/	/	/	/	/
N/C(=N\OC(=O)c1ccco1)c1ccc(Br)cc1	.	74	.	93	76	84	83	97	75	73
COc1ccc(C2=NOC3(CC(=O)N(c4ccc5ccccc5c4)C3=O)C2)c(OC)c1 (stereo not given)	.	.	.	.	.	/	/	/	/	/
N#CC(Cc1cccs1)c1nc2ccccc2[nH]1 (stereo not given)	.	/	.	/	/	/	/	/	/	/
CCOc1ccc2nc(NC(=O)CSc3ccc(Cl)cc3)sc2c1	.	.	.	.	.	/	/	/	/	/
Oc1ccc(-c2cn3ccccc3n2)cc1O	.	.	.	.	.	/	/	/	/	/
O=[N+]([O-])c1ccc2nc(-c3ccncc3)[nH]c2c1	.	64	.	78	51	.	60	88	86	74
C/C(=C\C(=O)c1ccc(C)cc1)Nc1cccc(O)c1	.	76	.	84	.	82	87	98	70	88
COc1ccc(C2C(C(=O)N3CCN(c4ccccc4)CC3)c3ccccc3C(=O)N2C)cc1 (stereo not given)	.	.	.	.	.	/	/	/	/	/
Cc1nonc1C(=O)N/N=C/c1ccncc1	.	.	.	.	.	/	/	/	/	/
COc1ccc(S(=O)(=O)c2ccc(OC)cc2)cc1	.	.	.	.	.	/	/	/	/	/
O=C(CC(Nc1ccc(Cl)cc1)C(=O)O)c1ccccc1 (stereo not given)	.	77	.	92	81	.	86	78	67	.
Cc1ccc2c(c1)NC(=O)c1cccnc1N2	.	.	.	52	.	.	.	65	63	.
O/N=C(/CCc1ccccc1)c1ccc2c(c1)OCCO2	.	.	.	.	52.3	69.6	68.8	87.6	.	72.2
O=C(Nc1nc2ccccc2[nH]1)c1ccc(OC(F)F)cc1	.	89	.	95	96	81	93	101	95	62
Cc1c(Cl)ccc(S(=O)(=O)NCCCn2ccnc2)c1Cl	.	.	.	.	.	/	/	/	/	/
O=C(Cn1c(=O)cnc2ccccc21)N1CCN(S(=O)(=O)c2ccccc2Br)CC1	.	.	.	.	.	/	/	/	/	/
Cc1ccnc(Cc2ccccc2)n1	.	.	.	.	.	/	/	/	/	/
CCc1ccc(C(=O)/C=C/c2cnn(C)c2C)s1	.	.	.	54	.	.	.	.	.	.
Cc1nc2ccc(C(=O)OCc3ccccc3Br)cc2nc1C	.	.	.	67.3	56.2	.	.	.	.	.

From PubChem BioAssay
